Measurements: ChEMBL document CHEMBL1800004, “Discovery of 4-anilinofuro[2,3-b]quinoline derivatives as selective and orally active compounds against non-small-cell lung cancers” (J Med Chem, 2011)

Experiments:
Format in all cases: functional
SF-268 [1] = assay: Anticancer activity against human SF268 cells assessed as cell growth at 20 ug/mL after 48 hrs by SRB assay relative to control; settings: SF-268, 48 h, read-out: Activity
In short: (§1)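 Cells were inoculated and preincubated in microtiter plates. Compounds were dissolved in DMSO, diluted in culture medium, and tested at 20.0 and 4.0 μg/mL for 48 h. The end-point used sulforhodamine B protein staining, and growth was expressed as percent of untreated control cells.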

NCI-H460 [2] = assay: Anticancer activity against human NCI-H460 cells assessed as cell growth at 20 ug/mL after 48 hrs by SRB assay relative to control; settings: NCI-H460, 48 h, read-out: Activity; in short: as §1
MCF7 [3] = assay: Anticancer activity against human MCF7 cells assessed as cell growth at 4 ug/mL after 48 hrs by SRB assay relative to control; settings: MCF7, 48 h, read-out: Activity; in short: as §1
SF-268 [4] = assay: Anticancer activity against human SF268 cells assessed as cell growth at 4 ug/mL after 48 hrs by SRB assay relative to control; settings: SF-268, 48 h, read-out: Activity; in short: as §1
NCI-H460 [5] = assay: Anticancer activity against human NCI-H460 cells assessed as cell growth at 4 ug/mL after 48 hrs by SRB assay relative to control; settings: NCI-H460, 48 h, read-out: Activity; in short: as §1
MCF7 [6] = assay: Anticancer activity against human MCF7 cells assessed as cell growth at 20 ug/mL after 48 hrs by SRB assay relative to control; settings: MCF7, 48 h, read-out: Activity; in short: as §1

Row | Structure (SMILES) | growth at 20 µg/mL (SF-268 [1]) [%] | growth at 20 µg/mL (NCI-H460 [2]) [%] | growth at 4 µg/mL (MCF7 [3]) [%] | growth at 4 µg/mL (SF-268 [4]) [%] | growth at 4 µg/mL (NCI-H460 [5]) [%] | growth at 20 µg/mL (MCF7 [6]) [%]
1 | COc1ccc2c(Nc3ccc(/C(C)=N/OCCN4CCCCC4)cc3)c3ccoc3nc2c1 | 44 | 9 | 77 | 106 | 84 | 2
2 | C/C(=N\OCCN1CCCC1)c1ccc(Nc2c3ccccc3nc3occ(Cl)c23)cc1 | -3 | -1 | 86 | 86 | 69 | -2
3 | COc1ccc2c(Nc3ccc(C(=O)NCCN(C)C)cc3)c3c(Cl)coc3nc2c1 | 68 | 60 | 97 | 119 | 112 | 44
4 | C/C(=N\OCCN1CCOCC1)c1ccc(Nc2c3ccccc3nc3occ(Cl)c23)cc1 | 32 | 16 | 112 | 121 | 107 | 54
5 | COc1ccc2c(Nc3ccc(/C(C)=N/OCCN4CCCCC4)cc3)c3c(Cl)coc3nc2c1 | 48 | 3 | 56 | 112 | 67 | -1
6 | C/C(=N\OCCN1CCOCC1)c1ccc(Nc2c3ccccc3nc3occc23)cc1 | 32 | 23 | 120 | 121 | 108 | 56
7 | C/C(=N\OCCCCN1CCOCC1)c1ccc(Nc2c3ccccc3nc3occ(Cl)c23)cc1 | 3 | 3 | 75 | 115 | 91 | -3
8 | COc1ccc2c(Nc3ccc(/C(C)=N/OCCCCN4CCOCC4)cc3)c3c(Cl)coc3nc2c1 | 99 | 20 | 96 | 110 | 87 | 5
9 | C/C(=N\OCCN(C)C)c1ccc(Nc2c3ccccc3nc3occc23)cc1 | -5 | 0 | 59 | 81 | 94 | 0
10 | C/C(=N\OCCCCN1CCOCC1)c1ccc(Nc2c3ccccc3nc3occc23)cc1 | 2 | -1 | 76 | 125 | 118 | -2
11 | COc1ccc2c(Nc3ccc(/C(C)=N/OCCCN(C)C)cc3)c3c(Cl)coc3nc2c1 | 1 | 4 | 66 | 103 | 66 | 1
12 | COc1ccc2c(Nc3ccc(/C(C)=N/OCCN4CCCC4)cc3)c3ccoc3nc2c1 | 6 | 5 | 63 | 104 | 69 | 3
13 | COc1ccc2c(Nc3ccc(/C(C)=N/OCCCN)cc3)c3c(Cl)coc3nc2c1 | 48 | 8 | 101 | 109 | 91 | 3
14 | NC(=O)c1ccc(Nc2c3ccccc3nc3occ(Cl)c23)cc1 | 97 | 97 | 93 | 97 | 97 | 92
15 | COc1ccc2c(Nc3ccc(/C(C)=N/OCCCN)cc3)c3ccoc3nc2c1 | 56 | 16 | 100 | 103 | 105 | 18
16 | COc1ccc2c(Nc3ccc(S(N)(=O)=O)cc3)c3c(Cl)coc3nc2c1 |  | 17 | 90 |  | 97 | 33
17 | COc1ccc2c(Nc3ccc(/C(C)=N/OCCCN(C)C)cc3)c3ccoc3nc2c1 | 3 | 5 | 59 | 90 | 82 | 2
18 | C/C(=N\OCCN(C)C)c1ccc(Nc2c3ccccc3nc3occ(Cl)c23)cc1 | 2 | -1 | 70 | 71 | 68 | -3
19 | COc1ccc2c(Nc3ccc(/C(C)=N/OCCN(C)C)cc3)c3c(Cl)coc3nc2c1 | -1 | -1 | 51 | 102 | 74 | -2
20 | COc1ccc2c(Nc3ccc(C(N)=O)cc3)c3c(Cl)coc3nc2c1 |  | 77 | 90 |  | 96 | 66
21 | NS(=O)(=O)c1ccc(Nc2c3ccccc3nc3occ(Cl)c23)cc1 | 96 | 79 | 91 | 98 | 86 | 90
22 | C/C(=N\OCCCN(C)C)c1ccc(Nc2c3ccccc3nc3occc23)cc1 | 0 | 7 | 84 | 62 | 52 | 22
23 | CNC(=O)c1ccc(Nc2c3ccc(OC)cc3nc3occ(Cl)c23)cc1 | 35 | 27 | 72 | 52 | 58 | 47
24 | COc1ccc2c(Nc3ccc(C(=O)NCCO)cc3)c3c(Cl)coc3nc2c1 | 100 | 82 | 96 | 103 | 98 | 74
25 | C/C(=N\OCCN1CCCCC1)c1ccc(Nc2c3ccccc3nc3occ(Cl)c23)cc1 | 31 | 3 | 121 | 120 | 101 | 26
26 | C/C(=N\OCCCN(C)C)c1ccc(Nc2c3ccccc3nc3occ(Cl)c23)cc1 | 1 | 1 | 61 | 66 | 52 | 1
27 | C/C(=N\OCCN1CCCC1)c1ccc(Nc2c3ccccc3nc3occc23)cc1 | -3 | 1 | 64 | 66 | 54 | 6
28 | C/C(=N\OCCN1CCCCC1)c1ccc(Nc2c3ccccc3nc3occc23)cc1 | -3 | -1 | 114 | 96 | 99 | 3
29 | O=C(O)c1ccc(Nc2c3ccccc3nc3occ(Cl)c23)cc1 | 73 | 81 | 62 | 80 | 89 | 61
